Consider 34 compounds from ChEMBL document CHEMBL1166008, “A new class of potential anti-tuberculosis agents: Synthesis and preliminary evaluation of novel acrylic acid ethyl ester derivatives” (Bioorg Med Chem, 2010).

In brackets after ≈: the same amount, converted by molar mass. Bounds are passed on as bounds.

In one assay the test system is Escherichia coli. Briefly: Antibacterial activity against Escherichia coli ATCC 25922 after 18 to 24 hrs by microtiter plate method. Format: functional. In short, it runs like this:
(§1)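 Broth microdilution MIC in cation-adjusted Mueller–Hinton broth. Cultures grown statically overnight on tryptic soy agar at 35 °C. Plates incubated 18–24 h at 35 °C and scored growth/no growth. Tetracycline control included.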

The test system of another assay is Staphylococcus aureus. The assay is described as follows: Antibacterial activity against Staphylococcus aureus ATCC 29213 after 18 to 24 hrs by microtiter plate method. Format: functional. In short, it runs like this:
as §1

Assay [1] deals with Mycolicibacterium smegmatis. The assay is described as follows: Antimycobacterial activity against Mycobacterium smegmatis after 48 hrs by microtiter plate method. Type of assay: functional. Put shortly:
(§2)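 Broth microdilution MIC in Middlebrook 7H9 broth with 10% OADC. Mycobacterial cultures grown statically seven days in the same medium at 35 °C. Plates incubated 48 h at 35 °C and scored growth/no growth. Rifampin positive control.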

A further assay deals with Bacillus cereus. Briefly: Antibacterial activity against Bacillus cereus after 18 to 24 hrs by microtiter plate method. Type of assay: functional. Put shortly:
as §1

A further assay relates to Mycobacteroides chelonae. The assay is described as follows: Antimycobacterial activity against Mycobacterium chelonae after 48 hrs by microtiter plate method. Format: functional. In short, it runs like this: as §2
Assay [2] deals with Mycobacterium intracellulare. The assay is described as follows: Antimycobacterial activity against Mycobacterium intracellular after 48 hrs by microtiter plate method. Type of assay: functional. In short, it runs like this: as §2
The subject of the next assay is J774.A1. Briefly: Cytotoxicity against mouse J774A1 cells after 24 hrs by trypan blue exclusion assay. The settings on record: J774.A1, 24 h. Type of assay: cell-based. Put shortly: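 Murine J774A.1 monocytes seeded at 1 × 10^6/well in RPMI 1640. Next day, twofold dilutions of drug in PBS added. Following day, trypan blue added for 10 min, then dead (blue) and live cells counted in three fields per well. IC50 taken as concentration giving 50% dead cells.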

For the next assay, the system named is Mycobacterium kansasii. Briefly: Antimycobacterial activity against Mycobacterium kansasii after 48 hrs by microtiter plate method. Format: functional. In short, it runs like this: as §2
The test system of another assay is Mycobacterium avium. The assay is described as follows: Antimycobacterial activity against Mycobacterium avium after 48 hrs by microtiter plate method. Format: functional. Put shortly:
as §2

The subject of assay [3] is Mycobacterium tuberculosis. The assay is described as follows: Antimycobacterial activity against Mycobacterium tuberculosis H37Rv after 48 hrs by green fluorescent protein-based assay. Type of assay: functional. Put shortly: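 M. tuberculosis H37Rv carrying high-copy pHIGH22 plasmid expressing GFP. Killing read as loss of GFP fluorescence. Isoniazid and rifampin positive controls.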

Assay [4] concerns Mycolicibacterium fortuitum. Briefly: Antimycobacterial activity against Mycobacterium fortuitum after 48 hrs by microtiter plate method. Type of assay: functional. Put shortly:
as §2

A word on the MIC: it is the least concentration at which growth counts as inhibited. Read a high MIC as a need for much substance. Consider `CCOC(=O)/C=C\Oc1ccc(C(C)(C)C)cc1`, for which the MIC in the assay with Escherichia coli is above 128 µg/mL; in the assay on Staphylococcus aureus it was above 128 µg/mL; in [1] it was 128 µg/mL (≈ 515 µM); against Bacillus cereus, above 128 µg/mL.

What is called IC50 is the point on the concentration scale where inhibition reaches its midpoint. High values mean weaker potency in that assay, low ones greater potency in that assay. Take `CCOC(=O)/C=C\Sc1ccc(C(C)(C)C)cc1`: the minimum inhibitory concentration (MIC) is above 128 µg/mL against Escherichia coli; 8 µg/mL (≈ 30.3 µM) in the assay on Mycobacteroides chelonae; 128 µg/mL (≈ 484 µM) in [2]; above 128 µg/mL with Staphylococcus aureus; 16 µg/mL (≈ 60.5 µM) in assay [1]; 16 µg/mL (≈ 60.5 µM) with Mycobacterium kansasii. The MIC against Bacillus cereus was above 128 µg/mL; in the assay on Mycobacterium avium, 64 µg/mL (≈ 242 µM); in assay [3], 25 µg/mL (≈ 94.6 µM); in assay [4], 4 µg/mL (≈ 15.1 µM). In the assay with J774.A1, this compound had an IC50 of 150 µg/mL (≈ 567 µM).

Consider `CCOC(=O)/C=C\Oc1ccc(F)cc1`, for which the MIC (against Escherichia coli; with Staphylococcus aureus; in [1]; with Bacillus cereus) was above 128 µg/mL each time.

Turning to `CCOC(=O)/C=C\n1ccc2ccccc21`, the MIC (against Escherichia coli; against Staphylococcus aureus; in [1]; against Bacillus cereus) was above 128 µg/mL each time.

With `CCOC(=O)/C=C\Oc1cccc2ccccc12`, the MIC was above 128 µg/mL with Escherichia coli, above 128 µg/mL in the assay with Staphylococcus aureus, 64 µg/mL (≈ 264 µM) in assay [1] and above 128 µg/mL against Bacillus cereus.

With `CCOC(=O)/C=C\Oc1ccsc1C(=O)OC`, the MIC (in the assay on Escherichia coli; against Staphylococcus aureus; in [1]; against Bacillus cereus) was above 128 µg/mL each time.

Regarding `CCOC(=O)/C=C\Oc1ccccc1C`, the MIC (against Escherichia coli; against Staphylococcus aureus; in assay [1]; in the assay with Bacillus cereus) was above 128 µg/mL in each case.

With `CCOC(=O)/C=C\Sc1ccccc1C(=O)OC`, the MIC in the assay with Escherichia coli is above 128 µg/mL; in the assay on Staphylococcus aureus, above 128 µg/mL; in assay [1] it was 64 µg/mL (≈ 240 µM); against Bacillus cereus it was above 128 µg/mL.

For `CCOC(=O)/C=C\Oc1ccc(C(N)=O)cc1`, the MIC (against Escherichia coli; against Staphylococcus aureus; in [1]; with Bacillus cereus) was above 128 µg/mL in each case.

`CCOC(=O)/C=C\Oc1ccccc1C(C)C`: the MIC (with Escherichia coli; against Staphylococcus aureus; in assay [1]; against Bacillus cereus) was above 128 µg/mL in each case.

As to `CCOC(=O)/C=C\Oc1cccc(F)c1`, the minimal inhibitory concentration (MIC) (in the assay on Escherichia coli; in the assay with Staphylococcus aureus; in assay [1]; against Bacillus cereus) was above 128 µg/mL each time.

In the case of `CO[C@H]1/C=C/O[C@@]2(C)Oc3c(C)c(O)c4c(O)c(c(/C=N/N5CCN(C)CC5)c(O)c4c3C2=O)NC(=O)/C(C)=C\C=C\[C@H](C)[C@H](O)[C@@H](C)[C@@H](O)[C@@H](C)[C@H](OC(C)=O)[C@@H]1C` [RIFAMPIN], the values for the MIC in assay [1] and in assay [3] were 64 µg/mL (≈ 77.8 µM) and below 0.03 µg/mL, respectively.

Regarding `CCOC(=O)/C=C\n1nnnc1SC`, the MIC is above 128 µg/mL against Escherichia coli, above 128 µg/mL against Staphylococcus aureus, 128 µg/mL (≈ 597 µM) in assay [1] and above 128 µg/mL against Bacillus cereus.

On to `CCOC(=O)/C=C\n1ncc2ccccc21`, for which the MIC (with Escherichia coli; against Staphylococcus aureus; in assay [1]; in the assay with Bacillus cereus) was above 128 µg/mL throughout.

For the compound `CCOC(=O)/C=C\Oc1cccc([N+](=O)[O-])c1`, the MIC in the assay with Escherichia coli is above 128 µg/mL; in the assay with Staphylococcus aureus it was 64 µg/mL (≈ 270 µM); in [1], 64 µg/mL (≈ 270 µM); in the assay with Bacillus cereus it was above 128 µg/mL.

For the compound `CCOC(=O)/C=C\SC1CCCCC1`, the MIC (against Escherichia coli; in the assay with Staphylococcus aureus; in assay [1]; against Bacillus cereus) was above 128 µg/mL throughout.

Consider `CCOC(=O)/C=C\Oc1cc(OC)cc(OC)c1`, for which the MIC against Escherichia coli was above 128 µg/mL; in the assay on Staphylococcus aureus, above 128 µg/mL; in assay [1], 128 µg/mL (≈ 507 µM); against Bacillus cereus, above 128 µg/mL.

Consider `CCOC(=O)/C=C\Oc1ccc2ccccc2c1`, for which the MIC in the assay with Escherichia coli was above 128 µg/mL; against Staphylococcus aureus, above 128 µg/mL; in assay [1], 128 µg/mL (≈ 528 µM); against Bacillus cereus, above 128 µg/mL.

Turning to `CCOC(=O)/C=C\n1nnc2ccccc21`, the MIC (in the assay on Escherichia coli; in the assay on Staphylococcus aureus; in assay [1]; in the assay with Bacillus cereus) was above 128 µg/mL in each case.

In the case of `CCOC(=O)/C=C\n1ccnc1`, the MIC (in the assay on Escherichia coli; with Staphylococcus aureus; in [1]; against Bacillus cereus) was above 128 µg/mL throughout.

With `CCOC(=O)/C=C\Sc1cccs1`, the MIC in the assay with Escherichia coli was above 128 µg/mL; against Staphylococcus aureus, above 128 µg/mL; in assay [1], 128 µg/mL (≈ 597 µM); against Bacillus cereus, above 128 µg/mL.

`CCOC(=O)/C=C\Oc1cccnc1`: the MIC (against Escherichia coli; against Staphylococcus aureus; in assay [1]; in the assay on Bacillus cereus) was above 128 µg/mL in each case.

With `CCOC(=O)/C=C\Sc1ccc2ccccc2c1`, the minimum inhibitory concentration (MIC) was above 128 µg/mL in the assay on Escherichia coli, 128 µg/mL (≈ 495 µM) in the assay on Staphylococcus aureus, 64 µg/mL (≈ 248 µM) in assay [1] and above 128 µg/mL with Bacillus cereus.

For the compound `CCOC(=O)/C=C\Sc1ccccn1`, the MIC with Escherichia coli is above 128 µg/mL; against Staphylococcus aureus, above 128 µg/mL; in [1], 128 µg/mL (≈ 612 µM); in the assay with Bacillus cereus, above 128 µg/mL.

Regarding `CCOC(=O)/C=C\Sc1cccc2ccccc12`, the MIC is above 128 µg/mL in the assay on Escherichia coli, above 128 µg/mL in the assay on Staphylococcus aureus, 128 µg/mL (≈ 495 µM) in assay [1] and above 128 µg/mL with Bacillus cereus.

In the case of `N#Cc1cccc(/C=C/SC2=NCCS2)c1` [PHENOTHIOSTYRENE], the MIC with Escherichia coli was above 128 µg/mL; with Staphylococcus aureus it was above 128 µg/mL; in assay [1], 64 µg/mL (≈ 260 µM); against Bacillus cereus, above 128 µg/mL.

For `CCOC(=O)/C=C\Sc1ccc(O)cc1`, the MIC against Escherichia coli is above 128 µg/mL; with Staphylococcus aureus, 128 µg/mL (≈ 571 µM); in assay [1] it was 64 µg/mL (≈ 285 µM); with Bacillus cereus, 128 µg/mL (≈ 571 µM).

Take `CCOC(=O)/C=C\Sc1nc2ccccc2s1`: the MIC against Escherichia coli is above 128 µg/mL; in the assay with Mycobacteroides chelonae, 8 µg/mL (≈ 30.1 µM); in [2], 16 µg/mL (≈ 60.3 µM); against Staphylococcus aureus, above 128 µg/mL; in assay [1] it was 32 µg/mL (≈ 121 µM); with Mycobacterium kansasii, 8 µg/mL (≈ 30.1 µM). Besides, the MIC was above 128 µg/mL in the assay on Bacillus cereus, 64 µg/mL (≈ 241 µM) with Mycobacterium avium, 25 µg/mL (≈ 94.2 µM) in assay [3] and 16 µg/mL (≈ 60.3 µM) in assay [4]. The compound also gave a half-inhibitory concentration (IC50) in the assay on J774.A1 of 200 µg/mL (≈ 754 µM).

Turning to `CCOC(=O)/C=C\Oc1ccccc1C(=O)OC`, the MIC (against Escherichia coli; against Staphylococcus aureus; in assay [1]; against Bacillus cereus) was above 128 µg/mL throughout.

Consider `CCOC(=O)/C=C\Sc1ncccn1`, for which the MIC with Escherichia coli is above 128 µg/mL; in the assay with Staphylococcus aureus, above 128 µg/mL; in assay [1], 64 µg/mL (≈ 304 µM); against Bacillus cereus, above 128 µg/mL.

Consider `CCOC(=O)/C=C\n1cccn1`, for which the MIC (in the assay with Escherichia coli; against Staphylococcus aureus; in assay [1]; in the assay on Bacillus cereus) was above 128 µg/mL each time.

`NNC(=O)c1ccncc1` [ISONIAZID] displayed an MIC in assay [3] of 0.25 µg/mL (≈ 1.82 µM).

As to `CCOC(=O)/C=C\Sc1ccccc1C(C)C`, the MIC (in the assay on Escherichia coli; against Staphylococcus aureus; in assay [1]; against Bacillus cereus) was above 128 µg/mL each time.

On to `CCOC(=O)/C=C\Oc1nc2ccccc2s1`, for which the MIC with Escherichia coli was above 128 µg/mL; against Staphylococcus aureus, above 128 µg/mL; in assay [1] it was 128 µg/mL (≈ 513 µM); against Bacillus cereus, above 128 µg/mL.
